The source of these data is ChEMBL document CHEMBL5661979, “Pharmacological inhibition of BMK1 suppresses tumor growth through promyelocytic leukemia protein” (Cancer Cell, 2010).

The nature of test [1]: Inhibition of SRC/FYN/YES in human HeLa cells lysate at 2 uM pre incubated for 15 mins followed by ATP acyl phosphate probe addition and measured after 10 mins by LC-MS/MS analysis relative to control. Particulars: 25 min, condition cancer.
Test [2] has as its target Serine/threonine-protein kinase PLK1 (Homo sapiens, UniProt P53350). The test can be described thus: Inhibition of PLK1 splice variant in human HeLa cells lysate pre incubated for 15 mins followed by ADP acyl phosphate probe addition and measured after 10 mins by LC-MS/MS analysis. The format is subcellular.
Test [3] addresses Cyclin-dependent kinase 9 (Homo sapiens, UniProt P50750). The test can be described thus: Inhibition of CDK9 in human HeLa cells lysate pre incubated for 15 mins followed by ADP acyl phosphate probe addition and measured after 10 mins by LC-MS/MS analysis. The format is subcellular. A digest of the protocol:
(§1)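 KiNativ profiling in HeLa lysate (5 mg/mL total protein). Lysate incubated 15 min with inhibitor at 50, 10, 2, 0.8 or 0 μM. ATP or ADP acylphosphate probe then added (5 μM final) and reacted 10 min. Reaction stopped with urea and analysed by targeted MS, using up to four fragment ions per kinase peptide-probe conjugate. % inhibition taken against untreated lysate. Run in duplicate.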

The target in test [4] is Phosphatidylinositol 4-phosphate 3-kinase C2 domain-containing subunit beta (Homo sapiens, UniProt O00750). The test can be described thus: Inhibition of PIK3C2B in human HeLa cells lysate pre incubated for 15 mins followed by ATP acyl phosphate probe addition and measured after 10 mins by LC-MS/MS analysis. The format is subcellular.
For test [5], the target named is AMPK alpha1/alpha2 (Homo sapiens, UniProt P54646+Q13131). The test can be described thus: Inhibition of AMPKalpha1/2 in human HeLa cells lysate at 2 uM pre incubated for 15 mins followed by ATP acyl phosphate probe addition and measured after 10 mins by LC-MS/MS analysis relative to control. The format is subcellular. Particulars: time 25.0 min. The method in brief:
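HeLa cell lysates (5 mg/mL total protein) were preincubated with inhibitor at 0, 0.8, 2, 10 or 50 μM for 15 min. ATP or ADP acylphosphate probe was then added (5 μM final) for 10 min, and reactions were stopped with urea. Up to four fragment ions per kinase probe-peptide were quantified by targeted MS. % inhibition was taken relative to untreated lysate. Run in duplicate.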

Test [6] deals with Mitogen-activated protein kinase kinase kinase 1 (Homo sapiens, UniProt Q13233). The test can be described thus: Inhibition of MAP3K1 in human HeLa cells lysate at 10 uM pre incubated for 15 mins followed by ADP acyl phosphate probe addition and measured after 10 mins by LC-MS/MS analysis relative to control. The test is classed as subcellular. To be noted: time 25.0 min.
In test [7] the target is MAP/microtubule affinity-regulating kinase 3 (Homo sapiens, UniProt P27448). The test can be described thus: Inhibition of MARK3 in human HeLa cells lysate at 50 uM pre incubated for 15 mins followed by ATP acyl phosphate probe addition and measured after 10 mins by LC-MS/MS analysis relative to control. The format is subcellular. To be noted: time 25.0 min.
The target in test [8] is Activated CDC42 kinase 1 (Homo sapiens, UniProt Q07912). The test can be described thus: Inhibition of ACK1 in human HeLa cells lysate pre incubated for 15 mins followed by ADP acyl phosphate probe addition and measured after 10 mins by LC-MS/MS analysis. The test is classed as subcellular. A digest of the protocol:
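HeLa cell lysate (5 mg/mL total protein) preincubated 15 min with inhibitor at 50, 10, 2, 0.8 and 0 μM, then ATP or ADP acylphosphate probe added (5 μM final) for 10 min. Reaction stopped with urea, then targeted LC-MS/MS. Up to four fragment ions per kinase peptide-probe conjugate were used. % inhibition was taken versus untreated lysate. Run in duplicate.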

For test [9], the target named is Cyclin-dependent kinase 5 (Homo sapiens, UniProt Q00535). The test can be described thus: Inhibition of CDK5 in human HeLa cells lysate pre incubated for 15 mins followed by ADP acyl phosphate probe addition and measured after 10 mins by LC-MS/MS analysis. The test is classed as subcellular. A digest of the protocol:
as §1

For test [10], the target named is DNA-dependent protein kinase catalytic subunit (Homo sapiens, UniProt P78527). The test can be described thus: Inhibition of PRKDC in human HeLa cells lysate pre incubated for 15 mins followed by ATP acyl phosphate probe addition and measured after 10 mins by LC-MS/MS analysis. The format is subcellular.
For test [11], the target named is Ribosomal protein S6 kinase alpha-3 (Homo sapiens, UniProt P51812). The test can be described thus: Inhibition of RSK2 domain 1 active form in human HeLa cells lysate at 10 uM pre incubated for 15 mins followed by ATP acyl phosphate probe addition and measured after 10 mins by LC-MS/MS analysis relative to control. The format is subcellular. To be noted: time 25.0 min.

Test [12] can be described thus: Inhibition of MST4/YSK1 in human HeLa cells lysate at 50 uM pre incubated for 15 mins followed by ATP acyl phosphate probe addition and measured after 10 mins by LC-MS/MS analysis relative to control. To be noted: 25 min, condition cancer.
Test [13] has as its target Dual specificity mitogen-activated protein kinase kinase 1 (Homo sapiens, UniProt Q02750). The test can be described thus: Inhibition of MAP2K1 in human HeLa cells lysate pre incubated for 15 mins followed by ADP acyl phosphate probe addition and measured after 10 mins by LC-MS/MS analysis. The test is classed as subcellular.
For test [14], the target named is Phosphatidylinositol 4-kinase alpha (Homo sapiens, UniProt P42356). The test can be described thus: Inhibition of PIK4CA in human HeLa cells lysate pre incubated for 15 mins followed by ATP acyl phosphate probe addition and measured after 10 mins by LC-MS/MS analysis. The format is subcellular.
Test [15] can be described thus: Inhibition of PCTAIRE2/ICK in human HeLa cells lysate at 10 uM pre incubated for 15 mins followed by ADP acyl phosphate probe addition and measured after 10 mins by LC-MS/MS analysis relative to control. Particulars: 25 min, condition cancer.
For test [16], the target named is Dual specificity mitogen-activated protein kinase kinase 4 (Homo sapiens, UniProt P45985). The test can be described thus: Inhibition of MAP2K4 in human HeLa cells lysate pre incubated for 15 mins followed by ADP acyl phosphate probe addition and measured after 10 mins by LC-MS/MS analysis. The test is classed as subcellular.
The target in test [17] is T1, Phosphorylase b kinase gamma catalytic chain, liver/testis isoform (Homo sapiens) (UniProt P15735).
T1 sequence (whole entry): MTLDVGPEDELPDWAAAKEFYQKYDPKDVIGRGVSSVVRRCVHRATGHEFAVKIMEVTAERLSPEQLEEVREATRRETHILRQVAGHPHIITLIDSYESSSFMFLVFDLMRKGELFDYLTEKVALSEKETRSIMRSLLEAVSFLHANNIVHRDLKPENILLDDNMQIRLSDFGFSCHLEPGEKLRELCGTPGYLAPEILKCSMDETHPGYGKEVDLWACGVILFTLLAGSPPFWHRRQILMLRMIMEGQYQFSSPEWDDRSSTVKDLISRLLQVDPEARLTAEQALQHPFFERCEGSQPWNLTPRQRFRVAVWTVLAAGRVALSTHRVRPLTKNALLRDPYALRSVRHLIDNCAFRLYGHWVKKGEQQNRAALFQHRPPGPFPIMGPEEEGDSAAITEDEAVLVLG
The test can be described thus: Inhibition of PHKg2 in human HeLa cells lysate at 50 uM pre incubated for 15 mins followed by ATP acyl phosphate probe addition and measured after 10 mins by LC-MS/MS analysis relative to control. The test is classed as subcellular. Particulars: time 25.0 min.

A short description of test [18]: Inhibition of PKD1/2 in human HeLa cells lysate at 50 uM pre incubated for 15 mins followed by ATP acyl phosphate probe addition and measured after 10 mins by LC-MS/MS analysis relative to control. To be noted: 25 min, condition cancer.
For test [19], the target named is Serine/threonine-protein kinase Nek8 (Homo sapiens, UniProt Q86SG6). The test can be described thus: Inhibition of NEK8 in human HeLa cells lysate pre incubated for 15 mins followed by ADP acyl phosphate probe addition and measured after 10 mins by LC-MS/MS analysis. The format is subcellular.

Sequence of DNA-dependent protein kinase catalytic subunit (P78527 whole entry, the tested form may be a part): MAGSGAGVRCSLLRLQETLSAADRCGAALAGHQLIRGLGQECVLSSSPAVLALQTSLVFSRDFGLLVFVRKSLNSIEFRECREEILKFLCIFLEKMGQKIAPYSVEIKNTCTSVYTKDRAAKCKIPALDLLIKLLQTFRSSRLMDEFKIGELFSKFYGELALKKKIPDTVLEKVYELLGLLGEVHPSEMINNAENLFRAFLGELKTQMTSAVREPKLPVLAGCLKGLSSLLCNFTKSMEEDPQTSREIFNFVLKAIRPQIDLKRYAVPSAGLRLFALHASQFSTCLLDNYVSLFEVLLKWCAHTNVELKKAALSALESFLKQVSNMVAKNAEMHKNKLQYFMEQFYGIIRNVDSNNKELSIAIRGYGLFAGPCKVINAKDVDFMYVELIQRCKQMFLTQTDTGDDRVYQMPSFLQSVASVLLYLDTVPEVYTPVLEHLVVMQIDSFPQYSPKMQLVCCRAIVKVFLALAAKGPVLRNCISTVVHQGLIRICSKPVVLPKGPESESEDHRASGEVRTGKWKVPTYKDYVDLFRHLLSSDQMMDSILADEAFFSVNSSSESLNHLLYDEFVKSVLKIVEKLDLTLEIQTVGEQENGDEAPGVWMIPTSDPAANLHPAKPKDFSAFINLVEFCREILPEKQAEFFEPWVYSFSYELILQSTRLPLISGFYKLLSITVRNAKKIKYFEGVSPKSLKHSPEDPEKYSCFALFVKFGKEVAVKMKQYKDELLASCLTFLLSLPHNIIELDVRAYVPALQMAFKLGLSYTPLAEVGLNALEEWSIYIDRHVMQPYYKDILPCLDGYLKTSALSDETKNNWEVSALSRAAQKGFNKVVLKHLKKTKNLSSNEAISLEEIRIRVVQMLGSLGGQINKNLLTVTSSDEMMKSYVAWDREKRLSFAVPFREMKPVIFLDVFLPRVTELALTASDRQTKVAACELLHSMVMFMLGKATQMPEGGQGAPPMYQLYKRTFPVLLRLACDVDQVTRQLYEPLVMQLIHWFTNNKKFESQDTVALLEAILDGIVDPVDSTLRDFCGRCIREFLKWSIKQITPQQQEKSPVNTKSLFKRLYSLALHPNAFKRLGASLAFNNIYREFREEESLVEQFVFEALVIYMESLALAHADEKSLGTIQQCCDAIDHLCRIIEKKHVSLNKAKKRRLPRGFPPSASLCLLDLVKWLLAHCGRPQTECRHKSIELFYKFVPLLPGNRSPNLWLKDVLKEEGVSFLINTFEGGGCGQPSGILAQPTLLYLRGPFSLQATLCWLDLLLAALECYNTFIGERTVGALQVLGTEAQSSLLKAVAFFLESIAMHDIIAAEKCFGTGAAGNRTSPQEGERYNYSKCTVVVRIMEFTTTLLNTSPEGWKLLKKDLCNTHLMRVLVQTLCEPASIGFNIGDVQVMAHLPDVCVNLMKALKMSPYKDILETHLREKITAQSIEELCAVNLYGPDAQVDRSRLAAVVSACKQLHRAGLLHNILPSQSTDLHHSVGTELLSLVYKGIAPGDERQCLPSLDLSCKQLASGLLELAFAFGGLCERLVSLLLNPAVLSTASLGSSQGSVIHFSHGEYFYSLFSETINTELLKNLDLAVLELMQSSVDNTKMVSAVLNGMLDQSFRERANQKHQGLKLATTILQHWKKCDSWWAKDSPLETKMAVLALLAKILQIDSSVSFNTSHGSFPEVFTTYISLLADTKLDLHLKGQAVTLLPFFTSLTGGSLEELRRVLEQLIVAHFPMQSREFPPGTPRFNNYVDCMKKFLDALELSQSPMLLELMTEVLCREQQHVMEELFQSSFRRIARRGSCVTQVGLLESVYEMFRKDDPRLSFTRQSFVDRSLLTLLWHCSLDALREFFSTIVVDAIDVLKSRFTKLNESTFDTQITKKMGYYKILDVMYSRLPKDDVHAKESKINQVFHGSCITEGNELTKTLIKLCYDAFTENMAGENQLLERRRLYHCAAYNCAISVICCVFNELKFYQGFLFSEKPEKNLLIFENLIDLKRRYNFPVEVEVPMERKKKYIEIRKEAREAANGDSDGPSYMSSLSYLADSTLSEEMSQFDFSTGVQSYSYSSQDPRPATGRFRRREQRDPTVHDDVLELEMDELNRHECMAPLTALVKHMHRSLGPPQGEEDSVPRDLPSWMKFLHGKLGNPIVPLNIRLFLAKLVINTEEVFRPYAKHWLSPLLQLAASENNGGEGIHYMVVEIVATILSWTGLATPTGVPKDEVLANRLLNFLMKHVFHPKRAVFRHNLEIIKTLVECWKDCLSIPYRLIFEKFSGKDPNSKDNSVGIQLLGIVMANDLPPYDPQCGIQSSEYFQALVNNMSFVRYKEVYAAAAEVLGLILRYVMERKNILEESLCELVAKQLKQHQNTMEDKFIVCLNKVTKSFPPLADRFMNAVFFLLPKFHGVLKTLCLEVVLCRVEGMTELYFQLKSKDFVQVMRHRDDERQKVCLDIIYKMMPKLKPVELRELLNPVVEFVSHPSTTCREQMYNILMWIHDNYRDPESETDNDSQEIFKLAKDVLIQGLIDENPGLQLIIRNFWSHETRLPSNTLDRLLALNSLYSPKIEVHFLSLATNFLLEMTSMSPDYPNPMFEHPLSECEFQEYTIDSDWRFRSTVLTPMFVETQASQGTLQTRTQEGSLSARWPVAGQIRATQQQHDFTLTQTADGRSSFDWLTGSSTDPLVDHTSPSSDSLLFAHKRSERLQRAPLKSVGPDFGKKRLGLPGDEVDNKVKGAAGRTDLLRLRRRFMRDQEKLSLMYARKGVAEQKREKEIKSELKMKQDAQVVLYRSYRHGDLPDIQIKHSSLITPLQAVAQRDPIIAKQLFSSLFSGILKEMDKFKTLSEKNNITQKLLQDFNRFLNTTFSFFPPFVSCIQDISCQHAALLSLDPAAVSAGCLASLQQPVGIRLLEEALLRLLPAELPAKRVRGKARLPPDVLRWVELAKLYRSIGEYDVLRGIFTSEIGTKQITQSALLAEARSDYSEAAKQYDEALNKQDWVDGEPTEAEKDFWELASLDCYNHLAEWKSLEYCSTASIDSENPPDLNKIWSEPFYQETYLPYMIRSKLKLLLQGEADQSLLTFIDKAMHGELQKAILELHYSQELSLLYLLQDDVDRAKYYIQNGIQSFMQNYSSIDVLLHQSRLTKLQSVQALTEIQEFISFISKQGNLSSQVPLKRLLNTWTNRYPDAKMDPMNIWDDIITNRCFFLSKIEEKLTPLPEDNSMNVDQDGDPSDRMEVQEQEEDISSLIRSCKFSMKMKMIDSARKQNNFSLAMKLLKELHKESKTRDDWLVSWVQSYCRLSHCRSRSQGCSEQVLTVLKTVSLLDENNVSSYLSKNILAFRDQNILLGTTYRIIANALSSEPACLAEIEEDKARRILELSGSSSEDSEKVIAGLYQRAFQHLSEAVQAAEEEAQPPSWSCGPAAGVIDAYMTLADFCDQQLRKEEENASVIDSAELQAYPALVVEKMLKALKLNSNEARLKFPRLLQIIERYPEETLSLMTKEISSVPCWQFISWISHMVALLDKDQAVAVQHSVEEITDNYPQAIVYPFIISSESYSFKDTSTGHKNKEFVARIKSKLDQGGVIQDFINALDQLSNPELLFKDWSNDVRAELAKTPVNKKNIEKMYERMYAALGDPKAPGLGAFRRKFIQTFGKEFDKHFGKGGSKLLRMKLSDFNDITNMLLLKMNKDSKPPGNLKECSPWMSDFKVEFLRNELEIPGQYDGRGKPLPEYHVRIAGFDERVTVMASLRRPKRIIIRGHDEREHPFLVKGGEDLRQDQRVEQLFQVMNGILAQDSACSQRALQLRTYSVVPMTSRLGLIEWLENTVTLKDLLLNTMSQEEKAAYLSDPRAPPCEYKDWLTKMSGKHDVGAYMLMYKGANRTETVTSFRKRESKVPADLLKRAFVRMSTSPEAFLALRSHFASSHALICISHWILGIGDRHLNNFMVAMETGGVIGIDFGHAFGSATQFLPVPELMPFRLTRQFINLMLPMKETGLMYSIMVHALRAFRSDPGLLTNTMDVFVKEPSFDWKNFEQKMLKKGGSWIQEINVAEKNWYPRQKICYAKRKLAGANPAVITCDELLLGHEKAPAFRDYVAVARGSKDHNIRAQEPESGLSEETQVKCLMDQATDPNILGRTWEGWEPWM
Sequence of Dual specificity mitogen-activated protein kinase kinase 1 (Q02750 whole entry): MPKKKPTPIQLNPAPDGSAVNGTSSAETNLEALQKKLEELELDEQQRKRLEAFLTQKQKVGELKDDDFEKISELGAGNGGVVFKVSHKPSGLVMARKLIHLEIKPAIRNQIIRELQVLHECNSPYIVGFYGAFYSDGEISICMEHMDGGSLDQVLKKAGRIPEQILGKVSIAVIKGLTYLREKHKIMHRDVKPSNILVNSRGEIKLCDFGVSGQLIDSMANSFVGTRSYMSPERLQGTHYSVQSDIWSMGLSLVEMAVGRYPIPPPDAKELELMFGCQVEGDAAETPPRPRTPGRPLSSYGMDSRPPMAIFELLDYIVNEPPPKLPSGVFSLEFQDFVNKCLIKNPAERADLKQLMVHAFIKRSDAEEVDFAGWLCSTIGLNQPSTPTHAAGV
Sequence of Dual specificity mitogen-activated protein kinase kinase 4 (P45985 whole entry, canonical isoform): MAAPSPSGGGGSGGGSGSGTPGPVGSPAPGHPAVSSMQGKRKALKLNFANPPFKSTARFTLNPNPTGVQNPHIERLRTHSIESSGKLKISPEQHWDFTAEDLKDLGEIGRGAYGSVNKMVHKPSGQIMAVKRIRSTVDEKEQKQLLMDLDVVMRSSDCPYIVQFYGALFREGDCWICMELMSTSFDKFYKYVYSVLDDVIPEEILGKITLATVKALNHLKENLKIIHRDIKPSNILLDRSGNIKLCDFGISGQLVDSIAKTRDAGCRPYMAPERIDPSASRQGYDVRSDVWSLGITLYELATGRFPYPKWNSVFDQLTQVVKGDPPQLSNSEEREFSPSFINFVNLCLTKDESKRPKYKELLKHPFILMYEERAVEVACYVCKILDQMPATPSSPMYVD

Turning to `CCOc1cc(N2CCC(O)CC2)ccc1Nc1ncc2c(n1)N(C)c1ccccc1C(=O)N2C`, the inhibition at 2 µM in test [1] was -29.7%. Further, the 50% inhibitory concentration (IC50) was more than 50 µM in test [2]; more than 50 µM in test [3]; more than 50 µM in test [4]; 18 µM in [8]; more than 50 µM in [9]; more than 50 µM in test [10]. Further, the half-inhibitory concentration (IC50) is more than 50 µM in [13], 36 µM in test [14], more than 50 µM in test [16] and more than 50 µM in test [19]. Moreover, the inhibition in test [5] is -0.7%; in [6] it was 15.9%; in test [7], 6.2%; in test [11], -6.5%; in test [17] it was 8.5%. In addition, the inhibition at 50 µM is -6.1% in test [12] and 13.9% in test [18]. Further, the inhibition at 10 µM in [15] is -0.9%.
